According to ChEMBL document CHEMBL1255468 (Antimicrob Agents Chemother, 2010):
The source made the active and inactive calls. The rule behind the calls is not given here.

Assays:
[1] = system: Trypanosoma cruzi; assay: Antitrypanosomal activity against Trypanosoma cruzi infected in mouse assessed as reduction in inflammatory foci in cardiac muscle at 100 mg/kg, po after 6 days post infection; type: functional, organism-based; parameters: dose 100 mg/kg; settings: Muscle tissue
Outline: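 Infected mice were dosed by gavage at 100 mg/kg daily for 10 days from dpi 6. Two mice per group were euthanized at 14 dpi. Paraffin heart sections were stained with hematoxylin-eosin. Under a 40× objective, parasite nests and inflammatory foci (≥10 mononuclear cells) were counted per mm2 over 30 fields.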

[2] = system: Trypanosoma cruzi; assay: Antitrypanosomal activity against Trypanosoma cruzi amastigotes infected in mouse peritoneal macrophages assessed as inhibition of infection after 1 day; type: functional, organism-based; settings: 24 h
Outline: (§1)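 Swiss mouse peritoneal macrophages (3 × 10^5/well) were plated for 24 h, then infected with Y-strain trypomastigotes (10:1) in DMEM with 10% FCS for 3 h. Free parasites were washed off, and compounds were added at 2.5–30 µM final for 1–4 days. Cells were fixed in Bouin's solution and stained with Giemsa. Percent infection and endocytic index (parasites/100 cells) were counted, and IC50 was derived. Three independent experiments.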

[3] = system: Trypanosoma cruzi; assay: Antitrypanosomal activity against Trypanosoma cruzi Y infected in mouse assessed as decrease in mouse mortality at 200 mg/kg, po upto 40 days post infection; type: functional, organism-based; parameters: dose 200 mg/kg
Outline: (§2)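 Male Swiss mice (6–8 weeks, 18–20 g), 8–10 per group, infected i.p. with 10^4 bloodstream trypomastigotes (Y strain). On dpi 5, a single 200 mg/kg oral gavage dose was given in water with 10% Tween-80. Parasitemia was counted daily from dpi 6 to 21 by the Pizzi-Brener method. Body weight was recorded weekly. Mortality was recorded daily, and cumulative mortality at 40 dpi and M50 were calculated.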

[4] = system: Mus musculus; assay: Toxicity in mouse assessed as body weight at 400 mg/kg, po after 4 days; type: organism-based; parameters: dose 400 mg/kg, route oral; settings: in vivo, 96 h
Outline: (§3)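 Uninfected male Swiss mice, 8–10 per group, received by gavage either a single 400 mg/kg dose or 10 doses of 100 mg/kg (vehicle water with 10% Tween-80). GOT, GPT and urea were measured directly in blood with the Reflotron system, and body weight was recorded. Single-dose toxicity was analyzed 4 days after treatment.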

[5] = system: Trypanosoma cruzi; assay: Antitrypanosomal activity against Trypanosoma cruzi amastigotes infected in mouse peritoneal macrophages assessed as inhibition of infection after 3 day; type: functional, organism-based; settings: 72 h; outline: as §1
[6] = system: Trypanosoma cruzi; assay: Antitrypanosomal activity against Trypanosoma cruzi trypomastigotes assessed as alteration in nuclear envelop dilation at […] after 24 hrs by Transmission electron microscopy; type: functional, organism-based
[7] = system: Trypanosoma cruzi; assay: Antitrypanosomal activity against Trypanosoma cruzi trypomastigotes assessed as parasite body rounding at […] after 24 hrs by scanning electron microscopy; type: functional, organism-based
[8] = system: Trypanosoma cruzi; assay: Antitrypanosomal activity against Trypanosoma cruzi amastigotes infected in mouse embryo heart muscle cells assessed as inhibition of infection; type: functional, organism-based; settings: TDE = time-dependent effect
Outline: (§4)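 Mouse embryo heart muscle cells (10^5/well) were plated on gelatin-coated coverslips and infected after 24 h with trypomastigotes at 10:1 parasite/host cell. After another 24 h, cultures were washed and exposed to compounds at 10–40 µM final. At intervals, cells were fixed in Bouin's solution and stained with Giemsa. Percent infection and endocytic index (parasites/100 cells) were counted, and IC50 was derived.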

[9] = system: Trypanosoma cruzi; assay: Antitrypanosomal activity against Trypanosoma cruzi trypomastigotes assessed as alteration in flagellar structure with membrane expansion at […] after 24 hrs by Transmission electron microscopy; type: functional, organism-based
[10] = system: Mus musculus; assay: Toxicity in mouse assessed as GPT level in blood at 100 mg/kg, po after 4 days; type: organism-based; parameters: dose 100 mg/kg, route oral; settings: in vivo, 96 h; outline: as §3
[11] = Selectivity index, ratio of LC50 for mouse HMC to IC50 for inhibition of Trypanosoma cruzi amastigotes
[12] = system: Trypanosoma cruzi; assay: Antitrypanosomal activity against Trypanosoma cruzi amastigotes infected in mouse peritoneal macrophages assessed as inhibition of infection after 4 day; type: functional, organism-based; settings: 96 h; outline: as §1
[13] = Selectivity index, ratio of LC50 for mouse peritoneal macrophages to IC50 for inhibition of Trypanosoma cruzi amastigotes
Outline: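 SI = LC50/IC50 in peritoneal macrophages. LC50 came from the 2-day MTT assay on uninfected macrophages. Cells were Bouin-fixed and Giemsa-stained, and endocytic index (parasites/100 cells) was counted. Three independent experiments.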

[14] = Cytotoxicity against swiss mouse HMC after 48 hrs by MTT assay; settings: read-out: LC50
Outline: (§5)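 Uninfected host cells were exposed to compounds at 37°C for 2 days, with compound stocks in DMSO. Cells were Swiss mouse peritoneal macrophages or primary mouse embryo heart muscle cells (18-day embryos, trypsin/collagenase dissociated, gelatin-coated coverslips, DMEM with horse and fetal calf sera, chicken embryo extract). Viability was read by MTT at 490 nm to give LC50.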

[15] = system: Trypanosoma cruzi; assay: Antitrypanosomal activity against Trypanosoma cruzi infected in mouse assessed as decrease in parasitemia in blood at 100 mg/kg, po after 6 days post infection; type: functional
Outline: (§6)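 Male Swiss mice, 8–10 per group, infected i.p. with 10^4 bloodstream trypomastigotes. From dpi 6, mice received 10 consecutive daily gavage doses of 100 mg/kg in water with 10% Tween-80. Parasitemia was read daily on dpi 6–21 by the Pizzi-Brener method. Mortality was noted daily, and %CM at 40 dpi and M50 were calculated.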

[16] = system: Trypanosoma cruzi; assay: Antitrypanosomal activity against Trypanosoma cruzi amastigotes infected in mouse peritoneal macrophages assessed as endocytic index after 1 day; type: functional, organism-based; settings: 24 h; outline: as §1
[17] = system: Trypanosoma cruzi; assay: Antitrypanosomal activity against Trypanosoma cruzi Y infected in mouse assessed as decrease in mouse mortality at 200 mg/kg, po after 16 days post infection; type: functional; parameters: scale not given: the % may be the effect or the level left
Outline: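 Male albino Swiss mice (6 to 8 weeks, 18 to 20 g), 8 to 10 per group, infected i.p. with 10^4 Y-strain bloodstream trypomastigotes. […] Parasitemia checked daily by Pizzi-Brener method; mortality noted daily to 40 dpi, cumulative mortality and M50 calculated.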

[18] = system: Mus musculus; assay: Toxicity in mouse assessed as urea level in blood at 100 mg/kg, po after 4 days; type: organism-based; parameters: dose 100 mg/kg, route oral; settings: in vivo, 96 h; outline: as §3
[19] = system: Mus musculus; assay: Toxicity in mouse assessed as urea level in blood at 400 mg/kg, po after 4 days; type: organism-based; parameters: dose 400 mg/kg, route oral; settings: in vivo, 96 h; outline: as §3
[20] = system: Trypanosoma cruzi; assay: Antitrypanosomal activity against Trypanosoma cruzi amastigotes infected in mouse embryo heart muscle cells assessed as endocytic index; type: functional, organism-based; outline: as §4
[21] = system: Trypanosoma cruzi; assay: Antitrypanosomal activity against Trypanosoma cruzi amastigotes infected in mouse embryo heart muscle cells assessed as inhibition of infection after 24 hrs; type: functional, organism-based; outline: as §4
[22] = system: Trypanosoma cruzi; assay: Antitrypanosomal activity against Trypanosoma cruzi amastigotes infected in mouse peritoneal macrophages assessed as endocytic index after 2 day; type: functional, organism-based; settings: 48 h; outline: as §1
[23] = system: Mus musculus; assay: Toxicity in mouse assessed as GOT level in blood at 100 mg/kg, po after 4 days; type: organism-based; parameters: dose 100 mg/kg, route oral; settings: in vivo, 96 h; outline: as §3
[24] = system: Trypanosoma cruzi; assay: Antitrypanosomal activity against Trypanosoma cruzi amastigotes infected in mouse peritoneal macrophages assessed as endocytic index after 3 day; type: functional, organism-based; settings: 72 h; outline: as §1
[25] = system: Trypanosoma cruzi; assay: Antitrypanosomal activity against Trypanosoma cruzi Y infected in mouse assessed as decrease in parasitemia in blood at 200 mg/kg, po upto 40 days post infection; type: functional; outline: as §2
[26] = Cytotoxicity against Swiss mouse peritoneal macrophages after 48 hrs by MTT assay; type: cell-based, Peritoneal macrophage cell; settings: read-out: LC50; outline: as §5
[27] = system: Trypanosoma cruzi; assay: Antitrypanosomal activity against Trypanosoma cruzi infected in mouse assessed as decrease in mortality rate at 100 mg/kg, po after 6 days post infection; type: functional, organism-based; parameters: dose 100 mg/kg; outline: as §6
[28] = system: Trypanosoma cruzi; assay: Antitrypanosomal activity against Trypanosoma cruzi trypomastigotes assessed as alteration in autophagosome-like structure formation at […] after 24 hrs by Transmission electron microscopy; type: functional, organism-based
[29] = system: Trypanosoma cruzi; assay: Antitrypanosomal activity against Trypanosoma cruzi amastigotes infected in mouse peritoneal macrophages assessed as endocytic index after 4 day; type: functional, organism-based; settings: 96 h; outline: as §1
[30] = system: Trypanosoma cruzi; assay: Antitrypanosomal activity against Trypanosoma cruzi amastigotes infected in mouse peritoneal macrophages assessed as inhibition of infection after 2 day; type: functional, organism-based; settings: 48 h; outline: as §1
[31] = system: Mus musculus; assay: Toxicity in mouse assessed as GPT level in blood at 400 mg/kg, po after 4 days; type: organism-based; parameters: dose 400 mg/kg, route oral; settings: in vivo, 96 h; outline: as §3
[32] = system: Mus musculus; assay: Toxicity in mouse assessed as GOT level in blood at 400 mg/kg, po after 4 days; type: organism-based; parameters: dose 400 mg/kg, route oral; settings: in vivo, 96 h; outline: as §3
[33] = system: Trypanosoma cruzi; assay: Antitrypanosomal activity against Trypanosoma cruzi Y infected in mouse assessed as decrease in mouse mortality at 200 mg/kg, po after 20 days post infection; type: functional, organism-based; parameters: dose 200 mg/kg; outline: as §2
[34] = system: Trypanosoma cruzi; assay: Antitrypanosomal activity against Trypanosoma cruzi amastigotes infected in mouse embryo heart muscle cells assessed as endocytic index at 40 uM; type: functional, organism-based; outline: as §4
[35] = system: Trypanosoma cruzi; assay: Antitrypanosomal activity against Trypanosoma cruzi trypomastigotes assessed as shortening of flagellum at 11.6 uM after 24 hrs by scanning electron microscopy; type: functional, organism-based
Outline: (§7)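 Trypomastigotes (5 × 10^6/ml) were treated for 24 h and adhered to poly-L-lysine coverslips. They were fixed in 2.5% glutaraldehyde in 0.1 M cacodylate (pH 7.2) for 40 min and postfixed for 30 min in 1% OsO4, 0.8% ferricyanide and 2.5 mM CaCl2. Samples were acetone-dehydrated, critical-point dried, gold-coated (20 nm) and examined by scanning EM.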

[36] = system: Trypanosoma cruzi; assay: Antitrypanosomal activity against Trypanosoma cruzi trypomastigotes assessed as shrinkage of cell surface and body at 11.6 uM after 24 hrs by scanning electron microscopy; type: functional, organism-based; outline: as §7

SMILES | Activity [1] | IC50 [2] [µM] | Activity [3] | Activity [4] [g] | IC50 [5] [µM] | IC50 [12] [nM] | Ratio LC50/IC50 [13] | CC50 at 48 h [14] [µM] | IC50 [16] [µM] | Activity [19] [mg/dL] | IC50 [22] [nM] | IC50 [24] [nM] | Activity [25] | CC50 at 48 h [26] [µM] | Activity [27] | IC50 [29] [nM] | IC50 [30] [µM] | Activity [31] [U/L] | Activity [32] [U/L] | further results
Cn1c([N+](=O)[O-])cnc1-c1nnc(N/N=C\c2ccc(O)c(O)c2)s1 [BRAZILIZONE A] | inactive | 2.1 | inactive | 25.8 | 2.6 | 1700 | >27 | > 240 | 2 | 51.6 | 2200 | 1400 | inactive | > 60 | inactive | 1900 | 4.4 | 22.7 | 62.4 | Activity [6]: Active; Activity [7]: Active; Activity [8]: tde; Activity [9]: Active; Activity [10]: Non-toxic; fold change (FC) [11]: > 32; Activity [15]: inactive; Activity [17]: 50%; Activity [18]: Non-toxic; IC50 [20]: 7.6 µM; Activity [21]: Dose-dependent effect; Activity [23]: Non-toxic; Activity [28]: Active
Cn1c([N+](=O)[O-])cnc1-c1nnc(N/N=C\c2cc(C(C)(C)C)c(O)c(C(C)(C)C)c2)s1 |  |  |  |  |  |  |  |  |  |  |  |  | Active |  |  |  |  |  |  | Activity [33]: inactive
Cn1c([N+](=O)[O-])cnc1-c1nnc(N/N=C\c2ccc(Cl)cc2)s1 |  |  | inactive |  |  |  |  |  |  |  |  |  | inactive |  |  |  |  |  |  | 
Cn1c([N+](=O)[O-])cnc1-c1nnc(N/N=C\c2ccc(O)cc2)s1 | Active | 7.1 | Active | 25.5 | 6.2 | 1700 | >41 | > 240 | 5 | 58.6 | 2900 | 3200 | 50% | > 100 | inactive | 1300 | 6 | 24.4 | 76.6 | Activity [34]: inactive; Activity [35]: Active; inhibition in vivo at 100 mg/kg ([15]; 144 h): 46%; Activity [36]: Active
